Bfl-1 A1 inh = inhibitors of the anti-apoptotic protein A1, read as caspase activation. MEF A1-2A-BIM cells, Caspase-Glo 3/7 luminescence, 3 h; percent of clofoctol response, vehicle zero. caspase activation, % (no concentration beside the values). 330,000 compounds, 0.066% hits. AID 2462;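 active means over half of replicate activation scores above 10%, or exactly half above 10 with the replicate mean above 10; inconclusive means replicate mean below 10 yet half the replicates above 10; inactive means over half of replicates below 10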
CSC inhib = blocks cancer stem cells; AID 2717; cancer stem cell-like cells viability, luminescence; inhibition, % at 7.5 µM; 300,000 compounds, 1.1% hits; in the data active means inhibition above about 75%; inconclusive means no clear call, values can overlap the other calls; tested in HMLE shEcad cells
T cruzi repl = blocks replication of Trypanosoma cruzi; 300,000 compounds, 1.4% hits; T. cruzi beta-gal in NIH3T3, luminescence, 90 h; inhibition, % (concentration not given with the values);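 active means mean inhibition across valid replicates above about 55%, limit read from the data; inconclusive means mean below that limit but half or more replicates reach it; inactive means mean below it, under half of replicates reach it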;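 further: signal also drops with host cell toxicity which is not excluded here; higher percent means less beta-gal luminescence so fewer parasites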
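Assay system: NIH/3T3 fibroblasts plus reporter T. cruzi. Amount: NIH/3T3 cells, 5,000 per well. Buffer or medium: DMEM, 2% fetal bovine serum. Doses: compound pinned at 50 nL/well, DMSO. Schedule: ≥90 h infection period, 3 h prior cell attachment. Signal: luminescent β-galactosidase signal after 60 min lysis. Read-out: parasite load inhibition, %.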
TAG inh = reduces triacylglycerol accumulation in H9c2 cells; Nile Red lipid (TAG) fluorescence; cells loaded with 200 µM oleic acid; 230,000 compounds, 0.66% hits; inhibition, % at 12.5 µM;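 active means pattern-corrected inhibition of lipid staining of at least 50% with the nuclear-stain viability signal not falling by more than 50%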
Beta apoptosis = beta cell apoptosis inhibition. INS-1E cytokine-induced death, ATP luminescence, 48 h; percent of positive-control rescue, neutral wells zero. protection from apoptosis, % (no concentration beside the values). 300,000 compounds, 0.8% hits;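 active means Every replicate reaches about 75%, or at least half do and their mean reaches it too, limit read from the data; inconclusive means At least half of replicates reach the limit but their mean does not; inactive means Under half of replicates reach the limit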;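 further: higher means more ATP so stronger rescue from cytokine killing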
Calb FLC = C. albicans growth modulation with fluconazole | 300,000 compounds, 0.57% hits | growth inhibition, % (no concentration beside the values) | C. albicans CaCi-2 + fluconazole, Alamar Blue growth, 48 h;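 active means growth inhibition above about 58% in most replicates, limit read from the data, passing the limit was not always enough; inconclusive means exactly half the replicates above a set limit; inactive means most replicates below a set limit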;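 further: all wells also contain fluconazole at 8 µg/ml as a sub-toxic cotreatment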
Each line names hits and unclear results; the compound was inactive in the other large screens. An excerpt weighted towards active compounds, which were near 3.1% of everything screened.

Cc1noc(C)c1S(=O)(=O)N(C)C[C@@H]1OCc2cnnn2CCCC(=O)N([C@H](C)CO)C[C@@H]1C	none (no result: Bfl-1 A1 inh, CSC inhib, T cruzi repl, Beta apoptosis, Calb FLC)
O=C(c1cc(COc2ccc3ncccc3c2)on1)N1CCCCCC1	Beta apoptosis 91
O=C1/C(=N\S(=O)(=O)c2cccs2)C([n+]2ccccc2)=C([O-])c2ccccc21	TAG inh 76, Beta apoptosis 97
COc1ccc(C(=O)NNc2ccccc2)cc1	CSC inhib 130.7 (no result: TAG inh)
O=C(NCc1cccnc1)c1ccc(NC(=O)c2ccco2)cc1	none (no result: Beta apoptosis)
C=CCN(c1ccccc1)S(=O)(=O)c1cccc(C(=O)NCC(c2cccs2)N2CCOCC2)c1 (stereo unspecified)	none (no result: CSC inhib)
COc1ccc(N2CCN(C(=O)[C@@H](NC(=O)c3ccccc3Cl)C(C)C)CC2)cc1	none (no result: TAG inh)
CS(=O)(=O)c1ccc(NC(=O)c2cc3c(cc2Cl)N2CCCCCC2=NS3(=O)=O)cc1	none (no result: Bfl-1 A1 inh, CSC inhib, T cruzi repl, Beta apoptosis, Calb FLC)
CC(C)N(C(=O)[C@H]1C[C@H](CC(=O)NCCCn2ccnc2)C(=O)N2CCc3c([nH]c4ccc(Cl)cc34)[C@]12C)C(C)C	none (no result: Bfl-1 A1 inh, CSC inhib, T cruzi repl, Beta apoptosis, Calb FLC)
N#C/C(=C(/O)c1ccco1)c1nc2ccccc2[nH]1	Calb FLC 78.9 (no result: TAG inh)
CCCC(C(=O)Nc1ccncc1)c1ccccc1 (stereo unspecified)	none
COc1ccc(OCC(=O)Nc2ccc(N3CCN(C(=O)c4ccccc4)CC3)c(Cl)c2)cc1	none
COc1cccc(/C=N/NC(=O)c2ccc(-c3ccccc3)cc2)c1O	CSC inhib inconclusive, Beta apoptosis 106.9
Cc1ccc(C(=O)C[n+]2cccc3cc(C)ccc32)cc1	T cruzi repl 58.1
Nc1cc[n+](CC(=O)Nc2ccccc2)cc1	none
CCC1(CC)NC(=O)N(CC(=O)OC(C)C(=O)Nc2ccccc2OC)C1=O (stereo unspecified)	none
C#CCN(C[C@@H]1[C@@H](OC(=O)NCc2ccccc2F)[C@@H](OC(=O)NCc2ccccc2F)Cn2c(=O)n(CCCCCC)c(=O)n21)S(=O)(=O)c1ccc(C)cc1	none (no result: Bfl-1 A1 inh, CSC inhib, T cruzi repl, Beta apoptosis, Calb FLC)
CC(NC1CCCCC1)C(=O)NN=C(c1ccccc1)c1ccccc1 (stereo unspecified)	none
CCC(=O)NC(=S)Nc1cccc(Cl)c1N1CCCCC1	CSC inhib 85 (no result: TAG inh)
CCN(CC)C(=O)OCCc1cc2ccccc2c(=O)o1	none (no result: T cruzi repl, Calb FLC)
CCOC(=O)C1=C(N)Oc2cc(O)ccc2C1c1ccc([N+](=O)[O-])cc1 (stereo unspecified)	T cruzi repl 57.1
CC(C)C(=O)Nc1ccc(C(=O)NCc2cccnc2)cc1	Beta apoptosis 107 (no result: TAG inh)
CC(NC(=O)c1cccnc1)C(c1cccs1)N1CCOCC1 (stereo unspecified)	T cruzi repl 65 (no result: TAG inh)
Cc1ccc(/C=N/Nc2ccnc3cc(Cl)ccc23)c(C)c1	T cruzi repl 68.5, Beta apoptosis 101.3 (no result: CSC inhib, TAG inh)
COc1cc(OC)c(NC(=S)NCc2ccccc2)cc1Cl	Calb FLC 125 (no result: T cruzi repl)
CCOC(=O)/C(=C\c1ccccc1)C(=O)c1cc(C(C)=O)c(Nc2ccccc2)s1	CSC inhib 76.2, T cruzi repl 54.6, Beta apoptosis 97.9 (no result: TAG inh)
NNC(=O)c1nn(-c2ccc(Cl)cc2)cc1O	Beta apoptosis 74.6
CCN(Cc1ccccc1)S(=O)(=O)c1c(C)[nH]c(C)c1C(=O)N1CCCC1	none (no result: TAG inh)
COc1ccc(OC)c(-c2cc(-c3cccnc3)nc(N)c2C#N)c1	CSC inhib 76
O=C(N/N=C/c1cc2c3c(c1O)CCCN3CCC2)c1ccccc1O	T cruzi repl 59, Calb FLC 108 (no result: Bfl-1 A1 inh, CSC inhib, Beta apoptosis)
Cc1ccc(-c2nnc(N3CCCCCC3)c3ccccc23)cc1	T cruzi repl 64 (no result: TAG inh)
Cc1ccccc1CNc1ccc(C(CC(N)=O)NC(=O)c2ccccc2)cc1[N+](=O)[O-] (stereo unspecified)	CSC inhib 78 (no result: TAG inh)
COc1ccc(C(=O)c2sc(Nc3ccccc3)c(C(=O)Nc3ccc(OC)c(OC)c3)c2N)cc1	none
CCOc1ccc(NC(=O)Nc2ccc(Cc3ccncc3)cc2)cc1	CSC inhib 80.4
N/C(Cc1ccccc1)=N\OC(=O)c1cccc2ccccc12	Calb FLC 104
CC1CN(C(C)C)C(=S)NC1=O (stereo unspecified)	none (no result: Bfl-1 A1 inh, CSC inhib, T cruzi repl, Beta apoptosis, Calb FLC)
COc1ccc(-c2cc3ccccc3[nH]2)cc1	none
CCOc1ccc(CNc2ccc(N3CCN(Cc4ccccc4)CC3)cc2)cc1	none
CC(C)(C)c1cc(Br)c(O)c(N=Nc2ccc(S(=O)(=O)N3CCOCC3)cc2)c1	TAG inh 85
CCn1c(SCC(=O)Nc2nc(-c3ccc(C)cc3)cs2)nnc1-c1ccccc1	none
CCC1=NN(C(=O)c2cccc(Br)c2)C(O)(c2ccc(Br)cc2)C1 (stereo unspecified)	CSC inhib 105, Beta apoptosis inconclusive
Cc1[nH]c2ccccc2c1/C=C/c1cc[n+](C)cc1	Calb FLC 104.2 (no result: Bfl-1 A1 inh, CSC inhib, Beta apoptosis)
CN(C(=O)c1ccc(NC(=O)Cc2ccc(NC(=O)C3CCN(C(=O)C4CC4)CC3)cc2)cc1)C1CCCC1	none (no result: Bfl-1 A1 inh, CSC inhib, T cruzi repl, Beta apoptosis, Calb FLC)
CCc1c(C)c(C#N)c2nc3ccccc3n2c1NCCN(C)C	T cruzi repl 68 (no result: TAG inh)
CCc1ccc(C(=O)NNc2ccc(Cl)cc2)cc1	CSC inhib 99
COc1cc(CN2CCC(C(=O)NC(c3ccc(F)cc3)c3ccc4ccccc4n3)CC2)cc(OC)c1 (stereo unspecified)	none (no result: Bfl-1 A1 inh, CSC inhib, T cruzi repl, Beta apoptosis, Calb FLC)
COc1ccc(OC)c(S(=O)(=O)NCC(=O)NC2CCCc3ccccc32)c1 (stereo unspecified)	none (no result: Bfl-1 A1 inh, CSC inhib, T cruzi repl, Beta apoptosis, Calb FLC)
Cn1cnc([N+](=O)[O-])c1Sc1ncnc2nc[nH]c12	CSC inhib 85
CN(C(=O)c1cc(COc2ccc(F)cc2Cl)on1)C1CCOC1 (stereo unspecified)	none (no result: Bfl-1 A1 inh, CSC inhib, T cruzi repl, Beta apoptosis, Calb FLC)
CC1CCc2c(sc3[nH]c(=S)n(C)c(=O)c23)C1 (stereo unspecified)	none (no result: TAG inh)
CCc1ccc(S(=O)(=O)NC2CC(C)(C)NC(C)(C)C2)cc1	none (no result: TAG inh)
NC(=O)CC(NC(=O)c1ccc(Br)cc1)c1ccc(N2CCCCCCC2)c([N+](=O)[O-])c1 (stereo unspecified)	CSC inhib 131
Cc1nc2c(C(=O)NCc3ccco3)cnn2c(C)c1Cc1ccc(F)cc1Cl	T cruzi repl 74 (no result: TAG inh)
O=C(OCCOc1ccc(Br)cc1)c1ccc(Cl)nc1	Calb FLC 109.5
C[C@@H]([C@H](O)c1ccccc1)N(C)C(=S)Nc1ccccc1	none (no result: TAG inh)
Cc1cc(C(=O)N/N=C/c2ccc(-c3ccc([N+](=O)[O-])cc3Cl)o2)n[nH]1	none (no result: TAG inh)
C=CCn1cc(/C=C/c2cc[n+](C)cc2)c2ccccc21	T cruzi repl 55.0, Beta apoptosis 79.9 (no result: TAG inh)
CN1CCN(c2ccc([N+](=O)[O-])cc2C(=O)c2ccc(Br)cc2)CC1	none (no result: TAG inh)
COc1ccccc1N=C1SC(C(=O)Nc2cccc(Cl)c2Cl)C(N)=C1C(N)=O (stereo unspecified)	CSC inhib 79
O=C(CCCn1cnc([N+](=O)[O-])n1)Nc1cccc(O)c1	none (no result: TAG inh, Beta apoptosis)
N/C(=N\S(=O)(=O)c1cccs1)c1ccccc1	none
COc1ccccc1NC(=S)NC1CCCCCCCCCCC1	Beta apoptosis 77

Screening data from PubChem.
